Values after ≈ are worked out from the molar mass of the structure shown.
Assays:
[1] = molecular target: DNA gyrase subunit B (Escherichia coli, UniProt P0AES6); assay: Inhibition of Escherichia coli GyrB (1 to 220 residues) expressed in Escherichia coli BL21(DE3)
[2] = test system: Pseudomonas aeruginosa; assay: Antibacterial activity against Pseudomonas aeruginosa PAO1 after 24 hrs by broth microdilution method; assay type: functional; details: PAO1, 24 h
Method in brief: (§1)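 Broth microdilution per CLSI. Bacterial suspension adjusted to 1×10^6 CFU/mL in cation-adjusted Mueller–Hinton broth and mixed 1:1 with 2-fold serial compound dilutions. Final DMSO 2.5% v/v. Plates incubated at 35 °C with shaking at 140 rpm for 24 h.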

[3] = Dissociation constant, basic pKa of compound by pH metric method; assay type: physicochemical
Method in brief: (§2)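 Potentiometric (pH-metric) titration on an automated titrator, Gold Standard pH metric assay, run in triplicate.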

[4] = test system: Escherichia coli; assay: Antibacterial activity against tolC deficient Escherichia coli after 24 hrs by broth microdilution method; assay type: functional
Method in brief: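 Broth microdilution per CLSI guidelines. Inoculum adjusted to 1×10^6 CFU/mL in cation-adjusted Mueller–Hinton broth, added 1:1 to 2-fold serial compound dilutions; final DMSO 2.5% v/v. Plates incubated 35 °C, 140 rpm, 24 h.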

[5] = test system: Pseudomonas aeruginosa; assay: Antibacterial activity against Pseudomonas aeruginosa harboring MexABCDXY deletion mutant after 24 hrs by broth microdilution method; assay type: functional
Method in brief: (§3)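 Broth microdilution per CLSI. Bacterial suspensions adjusted to 1×10^6 CFU/mL in cation-adjusted Mueller–Hinton broth, mixed 1:1 with 2-fold serial compound dilutions (final DMSO 2.5% v/v). Incubation 35 °C, 140 rpm, 24 h.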

[6] = test system: Escherichia coli; assay: Antibacterial activity against Escherichia coli after 24 hrs by broth microdilution method; assay type: functional; method in brief: as §1
[7] = Dissociation constant, acidic pKa of compound by pH metric method; assay type: physicochemical; method in brief: as §2
[8] = molecular target: DNA topoisomerase 4 subunit B (Escherichia coli K-12, UniProt P20083); assay: Inhibition of Escherichia coli ParE
[9] = test system: Streptococcus pyogenes; assay: Antibacterial activity against Streptococcus pyogenes ARC838 after 24 hrs by broth microdilution method; assay type: functional; details: ARC838, 24 h
Method in brief: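 Broth microdilution per CLSI. Bacterial suspension adjusted to 1×10^6 CFU/mL in cation-adjusted Mueller–Hinton broth and mixed 1:1 with 2-fold serial compound dilutions. Plates incubated at 35 °C with shaking at 140 rpm for 24 h.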

[10] = test system: Staphylococcus aureus; assay: Antibacterial activity against methicillin-resistant Staphylococcus aureus USA100 after 24 hrs by broth microdilution method; assay type: functional; details: USA100, 24 h; method in brief: as §3
[11] = test system: Acinetobacter baumannii; assay: Antibacterial activity against Acinetobacter baumannii ARC3495 after 24 hrs by broth microdilution method; assay type: functional; details: ARC3495, 24 h; method in brief: as §1
[12] = test system: Enterobacter cloacae; assay: Antibacterial activity against Enterobacter cloacae ARC3528 after 24 hrs by broth microdilution method; assay type: functional; details: ARC3528, 24 h; method in brief: as §1
[13] = test system: Haemophilus influenzae; assay: Antibacterial activity against Haemophilus influenzae ATCC 49247 after 24 hrs by broth microdilution method; assay type: functional; details: ATCC 49247, 24 h; method in brief: as §1
[14] = test system: Klebsiella pneumoniae; assay: Antibacterial activity against Klebsiella pneumoniae ARC1865 after 24 hrs by broth microdilution method; assay type: functional; details: ARC1865, 24 h; method in brief: as §1
[15] = test system: Candida albicans; assay: Antifungal activity against Candida albicans ATCC 90028 after 24 hrs by broth microdilution method; assay type: functional; details: ATCC 90028, 24 h
[16] = test system: Staphylococcus aureus; assay: Antibacterial activity against methicillin-resistant Staphylococcus aureus FQ-R after 24 hrs by broth microdilution method; assay type: functional; method in brief: as §3
[17] = Growth inhibition of human A549 cells; assay type: cell-based

Sequence of DNA topoisomerase 4 subunit B (P20083 whole entry): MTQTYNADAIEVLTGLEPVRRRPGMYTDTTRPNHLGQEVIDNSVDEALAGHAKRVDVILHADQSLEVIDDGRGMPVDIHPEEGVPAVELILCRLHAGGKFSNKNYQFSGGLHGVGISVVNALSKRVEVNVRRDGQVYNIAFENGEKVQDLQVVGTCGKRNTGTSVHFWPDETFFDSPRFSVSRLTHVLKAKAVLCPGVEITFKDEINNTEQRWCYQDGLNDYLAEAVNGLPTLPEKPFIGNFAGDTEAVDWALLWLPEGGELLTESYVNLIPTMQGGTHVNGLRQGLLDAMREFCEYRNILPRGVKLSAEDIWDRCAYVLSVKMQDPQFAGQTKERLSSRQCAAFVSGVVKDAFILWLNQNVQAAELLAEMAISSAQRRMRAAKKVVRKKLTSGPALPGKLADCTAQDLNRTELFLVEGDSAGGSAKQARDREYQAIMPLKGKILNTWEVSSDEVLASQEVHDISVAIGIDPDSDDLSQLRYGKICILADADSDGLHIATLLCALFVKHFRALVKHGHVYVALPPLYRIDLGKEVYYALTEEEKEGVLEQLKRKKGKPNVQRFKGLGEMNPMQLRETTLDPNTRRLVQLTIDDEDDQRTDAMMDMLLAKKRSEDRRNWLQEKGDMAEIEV

CCNC(=O)Nc1cc(-c2nc(C(F)(F)F)cs2)c(-c2cc(-c3n[nH]c(=O)o3)cnc2N2CCC(N)CC2)cn1
IC50 [1]: 2 nM
MIC [2]: > 50 µg/mL
pKa [3]: 9.5
MIC [4]: 9.2 µg/mL (≈ 16 µM)
MIC [5]: 1.15 µg/mL (≈ 2 µM)
MIC [6]: > 50 µg/mL
pKa [7]: 6.8
IC50 [8]: 23 nM

CC(=O)NC[C@H]1CN(c2ccc(N3CCOCC3)c(F)c2)C(=O)O1 [LINEZOLID]
MIC [9]: 0.5 µg/mL (≈ 1.48 µM)
MIC [10]: 1 µg/mL (≈ 2.96 µM)
MIC [11]: > 64 µg/mL
MIC [12]: > 64 µg/mL
MIC [13]: 4 µg/mL (≈ 11.9 µM)
MIC [14]: > 64 µg/mL
MIC [15]: > 64 µg/mL
MIC [16]: 0.5 µg/mL (≈ 1.48 µM)

CCNC(=O)Nc1cc(-c2nc(C(F)(F)F)cs2)c(-c2cc(C(=O)O)ccc2N2C3CCC2CN(C)C3)cn1
GI50 [17]: > 25000 nM
IC50 [1]: 9 nM
MIC [2]: 9 µg/mL (≈ 16.1 µM)
pKa [3]: 8.2
MIC [4]: 1.12 µg/mL (≈ 2 µM)
MIC [5]: 4.46 µg/mL (≈ 7.96 µM)
MIC [6]: 9 µg/mL (≈ 16.1 µM)
pKa [7]: 4.4
IC50 [8]: 10 nM

CCNC(=O)Nc1cc(-c2nc(C(F)(F)F)cs2)c(-c2cc(C(=O)O)cnc2N2C3CCC2CN(C)C3)cn1
GI50 [17]: > 50000 nM
IC50 [1]: 6 nM
MIC [2]: 9 µg/mL (≈ 16 µM)
pKa [3]: 7.4
MIC [4]: 1.12 µg/mL (≈ 1.99 µM)
MIC [5]: 4.48 µg/mL (≈ 7.98 µM)
MIC [6]: 9 µg/mL (≈ 16 µM)
pKa [7]: 3.5
IC50 [8]: 8 nM

Source: ChEMBL document CHEMBL4270612, “Discovery of dual GyrB/ParE inhibitors active against Gram-negative bacteria” (Eur J Med Chem, 2018)
